Measured values from PMC8892665 (ACS Omega, 2022).
Where “and” joins values, the source holds several entries; their conditions need not be identical. Equal values may be shown once. Each block holds one compound with its values, some of them ahead of it.

Columns and labels:
[1] = DPPH free radical scavenging; conditions: for DPPH radical scavenging % inhibition: at 100 μg/mL; for DPPH radical scavenging IC50: concentrations 100, 50, 25, 10 μg/mL, graphical method
Outline: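 DPPH (3.92 mg per 100 mL of 82% methanol) was combined with test compound at final 100, 50, 25 or 10 μg/mL and incubated 1 h at 25 °C in the dark. Absorbance at 517 nm. Scavenging % = […]. Triplicate, ascorbic acid positive control, IC50 obtained graphically.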

[2] = molecular target: calf intestinal alkaline phosphatase (CIAP) (Bos taurus, UniProt P19111); assay: Calf intestinal alkaline phosphatase inhibition assay; type: biochemical
calf intestinal alkaline phosphatase (CIAP), sequence (P19111 20-533): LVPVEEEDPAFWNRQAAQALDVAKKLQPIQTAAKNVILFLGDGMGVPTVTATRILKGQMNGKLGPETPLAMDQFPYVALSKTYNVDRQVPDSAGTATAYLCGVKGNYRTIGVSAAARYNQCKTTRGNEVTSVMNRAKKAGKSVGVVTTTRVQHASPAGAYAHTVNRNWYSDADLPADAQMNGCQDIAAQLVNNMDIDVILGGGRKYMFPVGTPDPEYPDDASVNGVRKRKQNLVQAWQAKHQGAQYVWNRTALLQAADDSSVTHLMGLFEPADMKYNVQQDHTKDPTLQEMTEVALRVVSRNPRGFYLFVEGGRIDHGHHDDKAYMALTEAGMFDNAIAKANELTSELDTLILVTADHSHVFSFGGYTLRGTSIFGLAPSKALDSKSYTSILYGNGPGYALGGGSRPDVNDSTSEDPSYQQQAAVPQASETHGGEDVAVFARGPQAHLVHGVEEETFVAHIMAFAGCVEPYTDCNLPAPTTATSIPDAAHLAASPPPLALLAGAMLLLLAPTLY

Compound: 4-(4-Hydroxyphenyl)-6-(2-methoxyphenyl)-3,4,6,7-tetrahydro-1H-pyrrolo[3,4-d]pyrimidine-2,5-dione [3k]
DPPH radical scavenging % inhibition [1]: less than 50%
alkaline phosphatase inhibitory activity (in words) [2]: low activities

Compound: 4-(4-Hydroxyphenyl)-6-(3-methoxyphenyl)-3,4,6,7-tetrahydro-1H-pyrrolo[3,4-d]pyrimidine-2,5-dione [3i]
DPPH radical scavenging % inhibition [1]: less than 50%
alkaline phosphatase inhibitory activity (in words) [2]: no inhibition

Compound: 6-(4-Hydroxyphenyl)-6-(2-nitrophenyl)-3,4,6,7-tetrahydro-1H-pyrrolo[3,4-d]pyrimidine-2,5-dione [3h]
DPPH radical scavenging % inhibition [1]: about 60%
DPPH radical scavenging IC50 [1]: 2.61 µg/mL
alkaline phosphatase inhibitory activity (in words) [2]: moderate activity

Compound: O=C1NC2=C(C(=O)N(Cc3ccccc3)C2)C(c2ccc(O)cc2)N1 (stereo not shown) [3a, 6-Benzyl-4-(4-hydroxyphenyl)-3,4,6,7-tetrahydro-1H-pyrrolo[3,4-d]pyrimidine-2,5-dione]
DPPH radical scavenging % inhibition [1]: about 60%
DPPH radical scavenging IC50 [1]: 2.61 µg/mL
alkaline phosphatase inhibitory activity (in words) [2]: no inhibition

Compound: CCCCCCCCN1CC2=C(C1=O)C(c1ccc(O)cc1)NC(=O)N2 (stereo not shown) [3b, 4-(4-Hydroxyphenyl)-6-octyl-3,4,6,7-tetrahydro-1H-pyrrolo[3,4-d]pyrimidine-2,5-dione]
DPPH radical scavenging IC50 [1]: 2.6 µg/mL

Compound: O=C1NC2=C(C(=O)N(Cc3ccc(Cl)cc3)C2)C(c2ccc(O)cc2)N1 (stereo not shown) [3c, 6-(4-Chlorobenzyl)-4-(4-hydroxyphenyl)-3,4,6,7-tetrahydro-1H-pyrrolo[3,4-d]pyrimidine-2,5-dione]
DPPH radical scavenging % inhibition [1]: less than 50%
alkaline phosphatase inhibitory activity (in words) [2]: low activities

Compound: O=C1NC2=C(C(=O)N(Cc3ccc(F)cc3)C2)C(c2ccc(O)cc2)N1 (stereo not shown) [3d, 6-(4-Fluorobenzyl)-4-(4-hydroxyphenyl)-3,4,6,7-tetrahydro-1H-pyrrolo[3,4-d]pyrimidine-2,5-dione]
DPPH radical scavenging % inhibition [1]: less than 50%

Compound: O=C1NC2=C(C(=O)N(c3ccc(F)cc3)C2)C(c2ccc(O)cc2)N1 (stereo not shown) [3f, 6-(4-Fluorophenyl)-4-(4-hydroxyphenyl)-3,4,6,7-tetrahydro-1H-pyrrolo[3,4-d]pyrimidine-2,5-dione]
DPPH radical scavenging IC50 [1]: 2.86 µg/mL

Compound: O=C1NC2=C(C(=O)N(c3nc4ccccc4[nH]3)C2)C(c2ccc(O)cc2)N1 (stereo not shown) [3g, 6-(1H-Benzo[d]imidazol-2-yl)-4-(4-hydroxyphenyl)-3,4,6,7-tetrahydro-1H-pyrrolo[3,4-d]pyrimidine-2,5-dione]
DPPH radical scavenging IC50 [1]: 1.85 µg/mL

Compound: COc1ccc(N2CC3=C(C2=O)C(c2ccc(O)cc2)NC(=O)N3)cc1 (stereo not shown) [3j, 4-(4-Hydroxyphenyl)-6-(4-methoxyphenyl)-3,4,6,7-tetrahydro-1H-pyrrolo[3,4-d]pyrimidine-2,5-dione]
DPPH radical scavenging IC50 [1]: 2.48 µg/mL

Compound: O=C1NC2=C(C(=O)N(Cc3ccccc3)C2)C(c2ccccc2O)N1 (stereo not shown) [4a, 6-Benzyl-4-(2-hydroxyphenyl)-3,4,6,7-tetrahydro-1H-pyrrolo[3,4-d]pyrimidine-2,5-dione]
DPPH radical scavenging % inhibition [1]: less than 50%

Compound: O=C1NC2=C(C(=O)N(Cc3ccc(F)cc3)C2)C(c2ccccc2O)N1 (stereo not shown) [4d, 6-(4-Fluorobenzyl)-4-(2-hydroxyphenyl)-3,4,6,7-tetrahydro-1H-pyrrolo[3,4-d]pyrimidine-2,5-dione]
DPPH radical scavenging % inhibition [1]: less than 50%

Compound: O=C1NC2=C(C(=O)N(c3ccc(Cl)cc3)C2)C(c2ccccc2O)N1 (stereo not shown) [4e, 6-(4-Chlorophenyl)-4-(2-hydroxyphenyl)-3,4,6,7-tetrahydro-1H-pyrrolo[3,4-d]pyrimidine-2,5-dione]
DPPH radical scavenging % inhibition [1]: 60%

Compound: O=C1O[C@H]([C@@H](O)CO)C(O)=C1O [ascorbic acid, reference compound]
DPPH radical scavenging % inhibition [1]: 97%
DPPH radical scavenging IC50 [1]: 0.25 µg/mL

Second part, led by results:

alkaline phosphatase inhibitory activity (in words) [2]: good activity
Compound: 4-(2-Hydroxyphenyl)-6-(2-methoxyphenyl)-3,4,6,7-tetrahydro-1H-pyrrolo[3,4-d]pyrimidine-2,5-dione [4i]
DPPH radical scavenging % inhibition [1]: less than 50%

DPPH radical scavenging IC50 [1]: 1.72 µg/mL
alkaline phosphatase inhibitory activity (in words) [2]: moderate activity
Compound: 4-(2-Hydroxyphenyl)-6-(2-nitrophenyl)-3,4,6,7-tetrahydro-1H-pyrrolo[3,4-d]pyrimidine-2,5-dione [4h]
DPPH radical scavenging % inhibition [1]: approximately 70%

alkaline phosphatase inhibitory activity (in words) [2]: no inhibition
Compound: 4-(2-Hydroxyphenyl)-6-(3-methoxyphenyl)-3,4,6,7-tetrahydro-1H-pyrrolo[3,4-d]pyrimidine-2,5-dione [4k]
DPPH radical scavenging % inhibition [1]: less than 50%

DPPH radical scavenging IC50 [1]: 2.731 µg/mL and 2.73 µg/mL
Compound: CCCCCCCCN1CC2=C(C1=O)C(c1ccccc1O)NC(=O)N2 (stereo not shown) [4b, 4-(2-Hydroxyphenyl)-6-octyl-3,4,6,7-tetrahydro-1H-pyrrolo[3,4-d]pyrimidine-2,5-dione]

alkaline phosphatase inhibitory activity (in words) [2]: no inhibition
Compound: O=C1NC2=C(C(=O)N(Cc3ccc(Cl)cc3)C2)C(c2ccccc2O)N1 (stereo not shown) [4c, 6-(4-Chlorobenzyl)-4-(2-hydroxyphenyl)-3,4,6,7-tetrahydro-1H-pyrrolo[3,4-d]pyrimidine-2,5-dione]
DPPH radical scavenging % inhibition [1]: less than 50%

DPPH radical scavenging IC50 [1]: 0.48 µg/mL
alkaline phosphatase inhibitory activity (in words) [2]: low activities
Compound: O=C1NC2=C(C(=O)N(c3ccc(F)cc3)C2)C(c2ccccc2O)N1 (stereo not shown) [4f, 6-(4-Fluorophenyl)-4-(2-hydroxyphenyl)-3,4,6,7-tetrahydro-1H-pyrrolo[3,4-d]pyrimidine-2,5-dione]
DPPH radical scavenging % inhibition [1]: highest percent of inhibition

DPPH radical scavenging IC50 [1]: 0.75 µg/mL
alkaline phosphatase inhibitory activity (in words) [2]: no inhibition
Compound: O=C1NC2=C(C(=O)N(c3nc4ccccc4[nH]3)C2)C(c2ccccc2O)N1 (stereo not shown) [4g, 6-(1H-Benzo[d]imidazol-2-yl)-4-(2-hydroxyphenyl)-3,4,6,7-tetrahydro-1H-pyrrolo[3,4-d]pyrimidine-2,5-dione]
DPPH radical scavenging % inhibition [1]: 80% and 70–80%

DPPH radical scavenging IC50 [1]: 2.45 µg/mL
alkaline phosphatase inhibitory activity (in words) [2]: low activities
Compound: COc1ccc(N2CC3=C(C2=O)C(c2ccccc2O)NC(=O)N3)cc1 (stereo not shown) [4j, 4-(2-Hydroxyphenyl)-6-(4-methoxyphenyl)-3,4,6,7-tetrahydro-1H-pyrrolo[3,4-d]pyrimidine-2,5-dione]
